Data taken from ChEMBL document CHEMBL1135962, “The first synthesis and antifungal activities of 9-methoxystrobilurin-type beta-substituted beta-methoxyacrylate” (2002).
Active and inactive are the calls of the source. No cut-off for these calls is given here.

Assays:
Saccharomyces cerevisiae [1] = test: Compound was evaluated for antifungal activity against Saccharomyces cerevisiae IAM 4861 as diameter of inhibition zone at a concentration 10 ug/disk and showed incomplete inhibition; assay type: functional
Summary of the method: (§1)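 Disk-diffusion assay against the fungal strain named in the line. Inhibition-zone diameter was measured after 48 h incubation and is the mean of two samples. Scoring codes used: not effective, slightly effective, incomplete inhibition.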

Candida albicans [2] = test: Compound was evaluated for antifungal activity against Candida albicans IFO 1594 as diameter of inhibition zone at a concentration 10 ug/disk and showed incomplete inhibition; assay type: functional; summary of the method: as §1
Saccharomyces cerevisiae [3] = test: Compound was evaluated for antifungal activity against Saccharomyces cerevisiae IAM 4861 as diameter of inhibition zone at a concentration 1 ug/disk and showed incomplete inhibition; assay type: functional; summary of the method: as §1
Penicillium citrinum [4] = test: Compound was evaluated for antifungal activity against penicillium ctrinum R-3703 as diameter of inhibition zone at a concentration 10 ug/disk; assay type: functional; summary of the method: as §1
Saccharomyces cerevisiae [5] = test: Compound was evaluated for antifungal activity against Saccharomyces cerevisiae IAM 4861 as diameter of inhibition zone at a concentration 0.1 ug/disk; NE means not effective; assay type: functional, organism-based; summary of the method: as §1
Candida albicans [6] = test: Compound was evaluated for antifungal activity against Candida albicans IFO 1594 as diameter of inhibition zone at a concentration 0.1 ug/disk; NE means not effective; assay type: functional, organism-based; summary of the method: as §1
Fusarium solani [7] = test: Compound was evaluated for antifungal activity against Fusarium solani R-2800 as diameter of inhibition zone at a concentration 10 ug/disk; NE means not effective; assay type: functional, organism-based; summary of the method: as §1
Fusarium solani [8] = test: Compound was evaluated for antifungal activity against Fusarium solani R-2800 as diameter of inhibition zone at a concentration 1 ug/disk; NE means not effective; assay type: functional, organism-based; summary of the method: as §1
Fusarium solani [9] = test: Compound was evaluated for antifungal activity against Fusarium solani R-2800 as diameter of inhibition zone at a concentration 0.1 ug/disk; NE means not effective; assay type: functional, organism-based; summary of the method: as §1
Candida albicans [10] = test: Compound was evaluated for antifungal activity against Candida albicans IFO 1594 as diameter of inhibition zone at a concentration 1 ug/disk; NE means not effective; assay type: functional, organism-based; summary of the method: as §1
Aspergillus fumigatus [11] = test: Compound was evaluated for antifungal activity against Aspergillus fumigatum R-1301 as diameter of inhibition zone at a concentration 1 ug/disk; NE means not effective; assay type: functional, organism-based; summary of the method: as §1
Penicillium citrinum [12] = test: Compound was evaluated for antifungal activity against penicillium ctrinum R-3703 as diameter of inhibition zone at a concentration 0.1 ug/disk; NE means not effective; assay type: functional, organism-based; summary of the method: as §1
Aspergillus fumigatus [13] = test: Compound was evaluated for antifungal activity against Aspergillus fumigatum R-1301 as diameter of inhibition zone at a concentration 0.1 ug/disk; NE means not effective; assay type: functional, organism-based; summary of the method: as §1
Penicillium citrinum [14] = test: Compound was evaluated for antifungal activity against penicillium ctrinum R-3703 as diameter of inhibition zone at a concentration 1 ug/disk; SE means slightly effective; assay type: functional, organism-based; summary of the method: as §1
Fusarium solani [15] = test: Compound was evaluated for antifungal activity against Fusarium solani R-2800 as diameter of inhibition zone at a concentration 1 ug/disk and showed incomplete inhibition; assay type: functional; summary of the method: as §1
Penicillium citrinum [16] = test: Compound was evaluated for antifungal activity against penicillium ctrinum R-3703 as diameter of inhibition zone at a concentration 1 ug/disk; assay type: functional; summary of the method: as §1
Candida albicans [17] = test: Compound was evaluated for antifungal activity against Candida albicans IFO 1594 as diameter of inhibition zone at a concentration 1 ug/disk and showed incomplete inhibition; assay type: functional; summary of the method: as §1
Aspergillus fumigatus [18] = test: Compound was evaluated for antifungal activity against Aspergillus fumigatum R-1301 as diameter of inhibition zone at a concentration 1 ug/disk; assay type: functional; summary of the method: as §1
Aspergillus fumigatus [19] = test: Compound was evaluated for antifungal activity against Aspergillus fumigatum R-1301 as diameter of inhibition zone at a concentration 10 ug/disk; assay type: functional; summary of the method: as §1
Fusarium solani [20] = test: Compound was evaluated for antifungal activity against Fusarium solani R-2800 as diameter of inhibition zone at a concentration 10 ug/disk and showed incomplete inhibition; assay type: functional; summary of the method: as §1
Saccharomyces cerevisiae [21] = test: Compound was evaluated for antifungal activity against Saccharomyces cerevisiae IAM 4861 as diameter of inhibition zone at a concentration 1 ug/disk; SE means slightly effective; assay type: functional, organism-based; summary of the method: as §1
Saccharomyces cerevisiae [22] = test: Compound was evaluated for antifungal activity against Saccharomyces cerevisiae IAM 4861 as diameter of inhibition zone at a concentration 10 ug/disk; NE means not effective; assay type: functional, organism-based; summary of the method: as §1
Penicillium citrinum [23] = test: Compound was evaluated for antifungal activity against penicillium ctrinum R-3703 as diameter of inhibition zone at a concentration 1 ug/disk; NE means not effective; assay type: functional, organism-based; summary of the method: as §1
Saccharomyces cerevisiae [24] = test: Compound was evaluated for antifungal activity against Saccharomyces cerevisiae IAM 4861 as diameter of inhibition zone at a concentration 1 ug/disk; NE means not effective; assay type: functional, organism-based; summary of the method: as §1
Aspergillus fumigatus [25] = test: Compound was evaluated for antifungal activity against Aspergillus fumigatum R-1301 as diameter of inhibition zone at a concentration 10 ug/disk; NE means not effective; assay type: functional, organism-based; summary of the method: as §1
Penicillium citrinum [26] = test: Compound was evaluated for antifungal activity against penicillium ctrinum R-3703 as diameter of inhibition zone at a concentration 10 ug/disk; NE means not effective; assay type: functional, organism-based; summary of the method: as §1
Candida albicans [27] = test: Compound was evaluated for antifungal activity against Candida albicans IFO 1594 as diameter of inhibition zone at a concentration 10 ug/disk; NE means not effective; assay type: functional, organism-based; summary of the method: as §1
Saccharomyces cerevisiae [28] = test: Compound was evaluated for antifungal activity against Saccharomyces cerevisiae IAM 4861 as diameter of inhibition zone at a concentration 10 ug/disk; SE means slightly effective; assay type: functional, organism-based; summary of the method: as §1
Penicillium citrinum [29] = test: Compound was evaluated for antifungal activity against penicillium ctrinum R-3703 as diameter of inhibition zone at a concentration 0.1 ug/disk; SE means slightly effective; assay type: functional, organism-based; summary of the method: as §1
Candida albicans [30] = test: Compound was evaluated for antifungal activity against Candida albicans IFO 1594 as diameter of inhibition zone at a concentration 10 ug/disk; assay type: functional, organism-based
Summary of the method: (§2)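 Disk-diffusion assay against the listed yeast strains (C. albicans IFO 1594; S. cerevisiae IAM 4861). Inhibition-zone diameter read after 48 hr incubation, reported as the mean of two samples. Activity scored as not effective, slightly effective, or incomplete inhibition where applicable.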

Saccharomyces cerevisiae [31] = test: Compound was evaluated for antifungal activity against Saccharomyces cerevisiae IAM 4861 as diameter of inhibition zone at a concentration 10 ug/disk; assay type: functional, organism-based; summary of the method: as §2
Saccharomyces cerevisiae [32] = test: Compound was evaluated for antifungal activity against Saccharomyces cerevisiae IAM 4861 as diameter of inhibition zone at a concentration 0.1 ug/disk and showed incomplete inhibition; assay type: functional; summary of the method: as §1
Penicillium citrinum [33] = test: Compound was evaluated for antifungal activity against penicillium ctrinum R-3703 as diameter of inhibition zone at a concentration 1 ug/disk and showed incomplete inhibition; assay type: functional; summary of the method: as §1
Penicillium citrinum [34] = test: Compound was evaluated for antifungal activity against penicillium ctrinum R-3703 as diameter of inhibition zone at a concentration 0.1 ug/disk and showed incomplete inhibition; assay type: functional; summary of the method: as §1
Candida albicans [35] = test: Compound was evaluated for antifungal activity against Candida albicans IFO 1594 as diameter of inhibition zone at a concentration 0.1 ug/disk; SE means slightly effective; assay type: functional, organism-based; summary of the method: as §1
Aspergillus fumigatus [36] = test: Compound was evaluated for antifungal activity against Aspergillus fumigatum R-1301 as diameter of inhibition zone at a concentration 0.1 ug/disk; assay type: functional; summary of the method: as §1
Candida albicans [37] = test: Compound was evaluated for antifungal activity against Candida albicans IFO 1594 as diameter of inhibition zone at a concentration 10 ug/disk; SE means slightly effective; assay type: functional, organism-based; summary of the method: as §1

Compound	Inhibition zone (Saccharomyces cerevisiae [1]) [mm]	Inhibition zone (Candida albicans [2]) [mm]	Inhibition zone (Saccharomyces cerevisiae [3]) [mm]	Inhibition zone (Penicillium citrinum [4]) [mm]	Inhibition zone (Saccharomyces cerevisiae [5])	Inhibition zone (Candida albicans [6])	Inhibition zone (Fusarium solani [7])	Inhibition zone (Fusarium solani [8])	Inhibition zone (Fusarium solani [9])	Inhibition zone (Candida albicans [10])	Inhibition zone (Aspergillus fumigatus [11])	Inhibition zone (Penicillium citrinum [12])	Inhibition zone (Aspergillus fumigatus [13])	Inhibition zone (Candida albicans [17]) [mm]	Inhibition zone (Aspergillus fumigatus [18]) [mm]	Inhibition zone (Aspergillus fumigatus [19]) [mm]	also measured
COC(=O)/C=C(/OC)[C@H](C)[C@H](/C=C/c1ccccc1)OC [listing 1 of 2 here]	43	20	25	28													
COC(=O)/C=C(/OC)[C@H](C)[C@H](/C=C/c1ccccc1)OC [listing 2 of 2 here]					inactive	inactive	inactive	inactive	inactive	inactive	inactive	inactive	inactive				Inhibition zone (Penicillium citrinum [14]): Slightly effective
COC(=O)\C=C(OC)/C(C)=C(\C=C\c1ccccc1)OC	46	32	30	42	inactive	inactive			inactive			inactive	inactive	27	17	36	Inhibition zone (Fusarium solani [15]): 22 mm; Inhibition zone (Penicillium citrinum [16]): 17 mm; Inhibition zone (Fusarium solani [20]): 30 mm
COC(=O)/C=C(/OC)[C@H](C)[C@H](/C=C/c1ccccc1)OC (racemic) [listing 1 of 2 here]					inactive	inactive	inactive	inactive	inactive	inactive	inactive	inactive	inactive				Inhibition zone (Saccharomyces cerevisiae [21]): Slightly effective; Inhibition zone (Penicillium citrinum [14]): Slightly effective
COC(=O)/C=C(/OC)[C@@H](C)[C@H](/C=C/c1ccccc1)OC (racemic)					inactive	inactive	inactive	inactive	inactive	inactive	inactive	inactive	inactive				Inhibition zone (Saccharomyces cerevisiae [22]): inactive; Inhibition zone (Penicillium citrinum [23]): inactive; Inhibition zone (Saccharomyces cerevisiae [24]): inactive; Inhibition zone (Aspergillus fumigatus [25]): inactive; Inhibition zone (Penicillium citrinum [26]): inactive; Inhibition zone (Candida albicans [27]): inactive
COC(=O)\C=C(OC)/C(C)=C(\C=C\c1cccc2ccccc12)OC					inactive	inactive	inactive	inactive	inactive	inactive	inactive	inactive	inactive				Inhibition zone (Penicillium citrinum [23]): inactive; Inhibition zone (Saccharomyces cerevisiae [24]): inactive; Inhibition zone (Saccharomyces cerevisiae [28]): Slightly effective; Inhibition zone (Aspergillus fumigatus [25]): inactive; Inhibition zone (Penicillium citrinum [26]): inactive; Inhibition zone (Candida albicans [27]): inactive
COC(=O)\C=C(OC)/C(C)=C(\C=C\c1cccs1)OC	49	32	31	40	inactive	inactive	inactive	inactive	inactive				inactive	16	20	29	Inhibition zone (Penicillium citrinum [16]): 21 mm; Inhibition zone (Penicillium citrinum [29]): Slightly effective
NYSTATIN				10			inactive									16	Inhibition zone (Candida albicans [30]): 16 mm; Inhibition zone (Saccharomyces cerevisiae [31]): 18 mm
CO\C=C(C(=O)OC)/C(C)=C(\C=C\c1ccccc1)OC [9-METHOXYSTROBILURIN A]	44	42	39	33			inactive	inactive	inactive					32	28	38	Inhibition zone (Saccharomyces cerevisiae [32]): 13 mm; Inhibition zone (Penicillium citrinum [33]): 23 mm; Inhibition zone (Penicillium citrinum [34]): 19 mm; Inhibition zone (Candida albicans [35]): Slightly Effective; Inhibition zone (Aspergillus fumigatus [36]): 16 mm
COC(=O)C=C(OC)/C(C)=C(\C=C\c1ccc(OC)c(OC)c1)OC	18		12	33	inactive	inactive	inactive	inactive	inactive	inactive		inactive	inactive		8	12	Inhibition zone (Penicillium citrinum [16]): 18 mm; Inhibition zone (Candida albicans [37]): Slightly effective
COC(=O)/C=C(/OC)[C@H](C)[C@H](/C=C/c1ccccc1)OC (racemic) [listing 2 of 2 here]	39	14		26												23	
COC(=O)\C=C(OC)/C(C)=C(\C=C\c1ccc2ccccc2c1)OC	21	14	15	13	inactive	inactive			inactive			inactive	inactive	8	10	16	Inhibition zone (Fusarium solani [15]): 19 mm; Inhibition zone (Penicillium citrinum [23]): inactive; Inhibition zone (Fusarium solani [20]): 27 mm
